Results of several laboratories.
pEC50, pIC50, pKi: −log10 of the molar value.
Target: Sodium-dependent noradrenaline transporter (SLC6A2, Homo sapiens, UniProt P23975)

C[C@@H](NC(=O)[C@@H](N)Cc1ccc(O)cc1)C(=O)NCC(=O)N[C@@H](Cc1ccccc1)C(=O)N(C)CCC[C@@]1(c2ccc(F)cc2)OCc2cc(C#N)ccc21  pKi (ligand displacement, radioligand): 6.12
CN[C@@H](C)C(=O)c1ccccc1  pEC50 (calcium signal, agonist, fluorescence): 6.92
C=CCN1CC[C@]23c4c5ccc(O)c4O[C@H]2C(=O)CC[C@]3(O)[C@H]1C5  pKi (ligand displacement, radioligand): < 5.15
C[C@H](N)Cn1ncc2ccc3c(c21)CCCO3  pKi (ligand displacement, radioligand): < 4.00
CCCC[C@@H](NC(=O)[C@@H](N)Cc1ccc(O)cc1)C(=O)NCC(=O)N[C@@H](Cc1ccc(F)cc1)C(=O)N(C)CCC[C@@]1(c2ccc(F)cc2)OCc2cc(C#N)ccc21  pKi (ligand displacement, radioligand): 5.62
CNc1nc(C#Cc2ccc(Cl)s2)nc2c1ncn2[C@@H]1O[C@H](C(=O)OC)[C@@H](O)[C@H]1O  pKi (ligand displacement, radioligand; cell membranes): < 5.00
CNC(C)(C)C(=O)c1ccccc1  pEC50 (calcium signal, agonist, fluorescence): 6.82
COc1cc(C(=O)N2CC[C@@H](O)[C@@H](N)C2)cc2nc(-c3cc4ccccc4n3CC3CC3)n(C)c12  pIC50 (transporter uptake, inhibitor): 4.70
CNc1nc(C#Cc2ccc(Br)s2)nc2c1ncn2[C@H]1[C@H](O)[C@H](O)[C@]2(C(=O)OC)C[C@H]12  pKi (ligand displacement, radioligand; cell membranes): < 5.00
